Laboratory results taken from ChEMBL document CHEMBL3865800, “Design, synthesis and biological evaluation of 4-anilinoquinazoline derivatives as new c-myc G-quadruplex ligands” (Eur J Med Chem, 2016).
Activity calls are given as the source filed them. The calls are words filed in the database; no cut-off is given here.

Columns and labels:
[1] = Binding affinity to biotinylated 5'-Pu22-3'-labelled c-myc G-quadruplex DNA (unknown origin) after 240 secs by SPR assay
Method in brief: (§1)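 SPR: biotinylated Pu22 and biotinylated duplex folded in 50 mM Tris-HCl pH 7.4, 150 mM KCl, 0.005% Tween20, captured (~1000 RU) on separate flow cells with a blank reference; ligand 0.0625–10 μM in running buffer, 240 s association then 240 s dissociation at 25 °C; equilibrium KD derived.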

[2] = Cytotoxicity against human A549 cells assessed as reduction in cell viability after 48 hrs by MTT assay; type: functional, cell-based; conditions: A549, 48 h
[3] = Selectivity ratio of Kd for double stranded DNA (unknown origin) to Kd for biotinylated 5'-Pu22-3'-labelled c-myc G-quadruplex DNA
[4] = Binding affinity to 5'-FPu22T-3'-labelled c-myc G-quadruplex DNA (unknown origin) assessed as change in melting temperature at 2 uM in presence ds26 DNA of by FRET assay
Method in brief: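 FRET melting of 0.4 μM labelled FPu22T with ligand 2.0 μM, alone or with 10-fold (4 μM), 50-fold (20 μM) or 100-fold (40 μM) excess unlabelled duplex ds26 as competitor; Tris-HCl 10 mM pH 7.4 with 10 or 60 mM KCl; ex 470/em 530 nm read every 1 °C from 37–99 °C, 30 s hold; ΔTm = Tm(DNA+ligand) − Tm(DNA).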

[5] = Cytotoxicity against human HeLa cells assessed as reduction in cell viability after 48 hrs by MTT assay; type: functional, cell-based
[6] = Binding affinity to 5'-FPu22T-3'-labelled c-myc G-quadruplex DNA (unknown origin) assessed as change in melting temperature by FRET assay
Method in brief: (§2)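 Fluorescence melting on real-time PCR instrument; 0.4 μM labelled oligonucleotide (FPu22T or duplex-forming F10T), ligand 2.0 μM, in 10 mM Tris-HCl pH 7.4 with 10 or 60 mM KCl; ex 470/em 530 nm at 1 °C steps over 37–99 °C, 30 s equilibration each; ΔTm = Tm(DNA+ligand) − Tm(DNA).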

[7] = Cytotoxicity against mouse primary mesangial cells assessed as reduction in cell viability after 48 hrs by MTT assay; type: toxicity
[8] = Binding affinity to biotinylated double stranded DNA (unknown origin) after 240 secs by SPR assay; method in brief: as §1
[9] = Cytotoxicity against human Raji cells assessed as reduction in cell viability after 48 hrs by MTT assay; type: functional, cell-based
[10] = Binding affinity to F10T duplex DNA (unknown origin) assessed as change in melting temperature by FRET assay; method in brief: as §2
[11] = Cytotoxicity against human CA46 cells assessed as reduction in cell viability after 48 hrs by MTT assay; type: functional, cell-based; conditions: CA46, 48 h
[12] = Binding affinity to 5'-Pu22-3' c-myc G-quadruplex DNA (unknown origin) assessed as induction of parallel c-myc G-quadruplex conformation at 2 equiv after 6 hrs in absence of KCl by CD-spectroscopic analysis
Method in brief: (§3)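 Pu22 at 3 μM final in 10 mM Tris-HCl buffer with ligand at 2 equiv, with 100 mM KCl or without KCl; heated 95 °C 5 min, slowly cooled, held ≥6 h; CD spectra 230–330 nm, 1 mm quartz cell, 1 nm bandwidth and step, 0.5 s/point, average of two scans.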

[13] = Binding affinity to 5'-Pu22-3' c-myc G-quadruplex DNA (unknown origin) assessed as maintainance of parallel c-myc G-quadruplex conformation at 2 equiv after 6 hrs in presence of KCl by CD-spectroscopic analysis; method in brief: as §3

| Kd [1] [µM] | Selectivity ratio [3] | Activity [4] | ΔTm [6] [°C] | Kd [8] [µM] | ΔTm [10] [°C] | Activity [12] | Activity [13] | Structure (SMILES) | IC50 [2] [µM] | IC50 [5] [µM] | IC50 at 48 h [7] [µM] | IC50 [9] [µM] | IC50 [11] [µM] |
| --- | --- | --- | --- | --- | --- | --- | --- | --- | --- | --- | --- | --- | --- |
| 1.64 | > 6.1 | Active | 12.2 | > 10 | 0.2 | – | – | CCN(CC)CCC(=O)Nc1ccc(Nc2nc(N(CC)CC)nc3ccccc23)cc1 | 6.1 | 6.3 | 6.4 | 5.1 | 10.3 |
| 4.68 | – | – | 5.3 | – | 0.1 | – | – | CCN(CC)CCC(=O)Nc1ccc(Nc2nc(-c3ccccc3N)nc3ccccc23)cc1 | 9.1 | 7.2 | 5.7 | 14.5 | 3.3 |
| 0.14 | – | Active | 19.4 | – | 0.8 | Active | Active | CN(C)CCNCCC(=O)Nc1ccc(Nc2nc(-c3ccccc3NC(=O)CCNCCN(C)C)nc3ccccc23)cc1 | > 50 | > 50 | > 50 | > 50 | 28.2 |
| – | – | – | 1.6 | – | 0.2 | – | – | Oc1ccccc1-c1nc(Nc2ccc(OCCN3CCCC3)cc2)c2ccccc2n1 | – | – | – | – | – |
| > 10 | – | – | 0.4 | – | 0.1 | – | – | CN1CCN(CCOc2ccc(Nc3nc(-c4ccccc4O)nc4ccccc34)cc2)CC1 | – | – | – | – | – |
| 3.34 | > 3 | – | 10 | > 10 | 0.4 | – | – | CCN(CC)CC(=O)Nc1ccc(Nc2nc(N(CC)CC)nc3ccccc23)cc1 | 20.8 | 21 | 10.2 | 13.5 | 4.2 |
| 1.33 | – | – | 4.8 | – | 0.3 | – | – | O=C(CCN1CCOCC1)Nc1ccc(Nc2nc(-c3ccccc3NC(=O)CCN3CCOCC3)nc3ccccc23)cc1 | > 50 | > 50 | > 50 | > 50 | > 50 |
| 0.49 | 18.7 | – | 11.4 | 9.18 | 3.7 | – | – | CCN(CC)CCC(=O)Nc1cc(Cl)ccc1-c1nc(NCCCN(C)C)c2ccccc2n1 | – | – | – | – | – |
| > 10 | – | – | 4.6 | – | 0.2 | – | – | CCN(CC)CCC(=O)Nc1ccc(Nc2nc(-c3ccccc3)nc3ccccc23)cc1 | 17.6 | 8.3 | 6.2 | 8.5 | 3.6 |
| 0.57 | 10.3 | Active | 21.8 | 5.89 | 3.7 | – | – | CN(C)CCCNCCC(=O)Nc1ccc(Nc2nc(-c3ccccc3NC(=O)CCNCCCN(C)C)nc3ccccc23)cc1 | > 50 | > 50 | > 50 | > 50 | > 50 |
| 0.21 | – | Active | 18 | – | 0.6 | Active | Active | CCN(CC)CCNCCC(=O)Nc1ccc(Nc2nc(-c3ccccc3NC(=O)CCNCCN(CC)CC)nc3ccccc23)cc1 | > 50 | > 50 | > 50 | > 50 | > 50 |
| – | – | – | 0.7 | – | 0.1 | – | – | Oc1ccccc1-c1nc(Nc2ccc(OCCN3CCOCC3)cc2)c2ccccc2n1 | – | – | – | – | – |
| – | – | – | 16.6 | – | 0.6 | – | – | CN(C)CCCNCCC(=O)Nc1ccc(C(=O)Nc2cc(Cl)ccc2-c2nc(NCCCN(C)C)c3ccccc3n2)cc1 | – | – | – | – | – |
| 0.61 | – | – | 12.5 | – | 0.1 | – | – | CN1CCN(CC(=O)Nc2ccc(Nc3nc(-c4ccccc4NC(=O)CN4CCN(C)CC4)nc4ccccc34)cc2)CC1 | 21.6 | 28.7 | 38.2 | 17.9 | 12.3 |
| 2.46 | – | – | 8.2 | – | 0.2 | – | – | CCN(CC)CCCOc1ccc(Nc2nc(N(CC)CC)nc3ccccc23)cc1 | 4.8 | 2.3 | 8.1 | 5.7 | 12.2 |
| 3.94 | – | – | 8.8 | – | 0.3 | – | – | CCN(CC)CC(=O)Nc1ccc(Nc2nc(-c3ccccc3NC(=O)CN(CC)CC)nc3ccccc23)cc1 | > 50 | 29.8 | 2.7 | 6.5 | 3.14 |
| 5.52 | – | – | 1 | – | 0.1 | – | – | CCN(CC)CCC(=O)Nc1ccc(Nc2nc(Cl)nc3ccccc23)cc1 | 45.3 | > 50 | > 50 | > 50 | 31.3 |
| 6.3 | – | – | 7.2 | – | 0.7 | – | – | CCN(CC)CC(=O)Nc1ccc(Nc2nc(-c3ccc(O)cc3)nc3ccccc23)cc1 | 27 | 21 | 12.9 | 12.9 | 13.3 |
| 0.54 | > 18.5 | Active | 13.6 | > 10 | 0.9 | – | – | CCN(CC)CCCC(=O)Nc1ccc(Nc2nc(-c3ccccc3NC(=O)CCCN(CC)CC)nc3ccccc23)cc1 | 24.5 | 32.5 | > 50 | 27.3 | 21 |
| > 10 | – | – | 0.4 | – | 0.2 | – | – | CCN(CC)CCNCCOc1ccc(Nc2nc(-c3ccccc3O)nc3ccccc23)cc1 | – | – | – | – | – |
| 2.89 | – | – | 7.1 | – | 0.4 | – | – | CCN(CC)CCOc1ccc(Nc2nc(N(CC)CC)nc3ccccc23)cc1 | 5 | 17.4 | 9.8 | 20.3 | 20.5 |
| > 10 | – | – | 0.4 | – | 0.1 | – | – | CCN(CC)CCOc1ccc(Nc2nc(-c3ccccc3O)nc3ccccc23)cc1 | – | – | – | – | – |
| – | – | – | 0.1 | – | 0.1 | – | – | CCN(CC)CC(=O)Nc1ccc(Nc2nc(Cl)nc3ccccc23)cc1 | > 50 | > 50 | > 50 | > 50 | 33.2 |
| 1.6 | 3.9 | Active | 26.6 | 6.21 | 3.6 | – | – | CCN(CC)CCCNCCC(=O)Nc1ccc(Nc2nc(-c3ccccc3NC(=O)CCNCCCN(CC)CC)nc3ccccc23)cc1 | > 50 | > 50 | > 50 | > 50 | > 50 |
| 0.4 | – | Active | 13.2 | – | 0.3 | Active | Active | CN1CCN(CCC(=O)Nc2ccc(Nc3nc(-c4ccccc4NC(=O)CCN4CCN(C)CC4)nc4ccccc34)cc2)CC1 | > 50 | 20.1 | > 50 | 27.8 | 19.5 |
| 0.52 | > 19.2 | Active | 13.1 | > 10 | 0.4 | – | – | CCN(CC)CCCCC(=O)Nc1ccc(Nc2nc(-c3ccccc3NC(=O)CCCCN(CC)CC)nc3ccccc23)cc1 | > 50 | 12.7 | > 50 | 12.6 | 5.7 |
| 0.55 | > 18.2 | Active | 12.6 | > 10 | 0.8 | – | – | O=C(CCCN1CCCC1)Nc1ccc(Nc2nc(-c3ccccc3NC(=O)CCCN3CCCC3)nc3ccccc23)cc1 | 27.2 | 22.4 | > 50 | 31.6 | 13.7 |
| > 10 | – | – | 1.4 | – | 0.2 | – | – | Oc1ccccc1-c1nc(Nc2ccc(OCCN3CCCCC3)cc2)c2ccccc2n1 | – | – | – | – | – |
| 8.08 | – | – | 0.2 | – | 0.2 | – | – | O=C(CN1CCOCC1)Nc1ccc(Nc2nc(-c3ccccc3NC(=O)CN3CCOCC3)nc3ccccc23)cc1 | > 50 | > 50 | > 50 | 12 | 2.14 |
